ChEMBL document CHEMBL1142928, “Substitution at the 8-position of 3''-deoxy-cyclic ADP-carbocyclic-ribose, a highly potent Ca2+-mobilizing agent, provides partial agonists” (Bioorg Med Chem, 2007)
The source made the active and inactive calls. No cut-off for these calls is given here.

Assays:
Assay type in all cases: functional
Echinoidea [1] = assay: Inhibition of cADPcR-induced calcium release in Sea urchin egg homogenate
Outline: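 Hemicentrotus pulcherrimus egg homogenate was read by fura-2 fluorescence ratio (F340/F380). Homogenate was exposed to graded analogue concentrations, then challenged with the maximal concentration of cADPcR. IC50 values were derived from dose-dependent desensitization (cross-desensitization) of the cADPcR-induced Ca2+ release.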

Echinoidea [2] = assay: Calcium-mobilizing activity in Sea urchin egg homogenate relative to cADPcR
Outline: (§1)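 Homogenate of Hemicentrotus pulcherrimus sea urchin eggs. Ca2+ release was monitored fluorometrically with fura-2 as the F340/F380 ratio over a range of analogue concentrations. Each response was expressed as the percent change in ratio relative to the response to the maximal cADPcR concentration. EC50 values were taken from dose–response curves.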

Echinoidea [3] = assay: Calcium-mobilizing activity in Sea urchin egg homogenate; outline: as §1

| SMILES | IC50 (Echinoidea [1]) | EC50 (Echinoidea [3]) | Activity (Echinoidea [2]) | Activity (Echinoidea [3]) |
| --- | --- | --- | --- | --- |
| [N-]=[N+]=Nc1nc2c(N)[n+]3cnc2n1[C@@H]1O[C@H](COP(=O)(O)OP(=O)([O-])OC[C@@H]2C[C@@H](O)[C@H]3C2)[C@@H](O)[C@H]1O | 1100 nM | 490 nM | 16% | – |
| Nc1c2nc(Cl)n3c2nc[n+]1[C@@H]1C[C@H](COP(=O)([O-])OP(=O)(O)OC[C@H]2O[C@@H]3[C@H](O)[C@@H]2O)C[C@H]1O | 410 nM | 190 nM | 21% | – |
| Nc1c2ncn3c2nc[n+]1[C@@H]1C[C@H](COP(=O)([O-])OP(=O)(O)OC[C@H]2O[C@@H]3[C@H](O)[C@@H]2O)[C@@H](O)[C@H]1O | – | 79 nM | – | – |
| Nc1c2ncn3c2nc[n+]1[C@@H]1C[C@H](COP(=O)([O-])OP(=O)(O)OC[C@H]2O[C@@H]3[C@H](O)[C@@H]2O)C[C@H]1O | – | 17 nM | 100% | – |
| Nc1nc2c(N)[n+]3cnc2n1[C@@H]1O[C@H](COP(=O)(O)OP(=O)([O-])OC[C@@H]2C[C@@H](O)[C@H]3C2)[C@@H](O)[C@H]1O | 44 nM | 17 nM | 14% | – |
| CCCNc1nc2c(N)[n+]3cnc2n1[C@@H]1O[C@H](COP(=O)(O)OP(=O)([O-])OC[C@@H]2C[C@@H](O)[C@H]3C2)[C@@H](O)[C@H]1O | – | – | – | inactive |

Further lines, with some results ahead:

| IC50 (Echinoidea [1]) | EC50 (Echinoidea [3]) | SMILES | Activity (Echinoidea [2]) | Activity (Echinoidea [3]) |
| --- | --- | --- | --- | --- |
| 4200 nM | – | [N-]=[N+]=Nc1nc2c(N)[n+]3cnc2n1[C@@H]1O[C@H](COP(=O)(O)OP(=O)([O-])OC[C@H]2C[C@@H]3[C@H](O)[C@@H]2O)[C@@H](O)[C@H]1O | – | – |
| 96 nM | 89 nM | Nc1nc2c(N)[n+]3cnc2n1[C@@H]1O[C@H](COP(=O)([O-])OP(=O)(O)OC[C@H]2C[C@@H]3[C@H](O)[C@@H]2O)[C@@H](O)[C@H]1O | 33% | – |
| 3000 nM | – | Nc1c2nc(Cl)n3c2nc[n+]1[C@@H]1C[C@H](COP(=O)(O)OP(=O)([O-])OC[C@H]2O[C@@H]3[C@H](O)[C@@H]2O)[C@@H](O)[C@H]1O | – | – |
